Screening results as filed in PubChem BioAssay.
The list is not random: actives were taken first. Their share in the collection is about 0.95%.
UBC9 SUMO inh = inhibitors of human SUMOylation (UBC9); HTRF SUMOylation assay, SAE1/SAE2 + UBC9, in vitro; AID 2006; P63279; inhibition, % at 35 µM; 0.36% of 290,000 active; in the data active = inhibition above about 50%, passing the limit was not always enough; inconclusive = no clear call, values can overlap the other calls
G6PDH CS = inhibits Leuconostoc G6PDH, flagging false hits in G6PDH-based assays; Purified L. mesenteroides G6PDH, diaphorase/resazurin coupled fluorescence, 45 min; inhibition, % at 5 µM; 0.12% of 200,000 active; AID 1020; in the data active = inhibition above about 50%
Diaphorase inh = inhibits diaphorase or chemically oxidizes, flagging diaphorase assay artifacts; AID 1217; inhibition, % at 20 µM; 0.69% of 190,000 active; diaphorase resazurin-to-resorufin fluorescence, NADH, 16 min; bacterial (C. kluyveri) enzyme, not human;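 active = primary screen inhibition at 20 µM above a set limit, cut at about 50% in these data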
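Benchmarks: positive control wells lacking NADH, neutral wells with DMSO only. System: bacterial diaphorase enzyme (C. kluyveri). Input: 0.14 U/mL diaphorase, enzyme working solution. Detection: resorufin fluorescence, excitation 544 nm, emission 590 nm. Times: 16-min room-temperature incubation before reading.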
p97 ATPase inh = human p97 ATPase inhibition | inhibition, % at 8 µM | recombinant p97 ATPase, Kinase-Glo ATP luminescence, 3 h | 0.42% of 220,000 active | AID 1481; in the data active = inhibition above about 15%
Target sequence (P55072 whole entry, looked up): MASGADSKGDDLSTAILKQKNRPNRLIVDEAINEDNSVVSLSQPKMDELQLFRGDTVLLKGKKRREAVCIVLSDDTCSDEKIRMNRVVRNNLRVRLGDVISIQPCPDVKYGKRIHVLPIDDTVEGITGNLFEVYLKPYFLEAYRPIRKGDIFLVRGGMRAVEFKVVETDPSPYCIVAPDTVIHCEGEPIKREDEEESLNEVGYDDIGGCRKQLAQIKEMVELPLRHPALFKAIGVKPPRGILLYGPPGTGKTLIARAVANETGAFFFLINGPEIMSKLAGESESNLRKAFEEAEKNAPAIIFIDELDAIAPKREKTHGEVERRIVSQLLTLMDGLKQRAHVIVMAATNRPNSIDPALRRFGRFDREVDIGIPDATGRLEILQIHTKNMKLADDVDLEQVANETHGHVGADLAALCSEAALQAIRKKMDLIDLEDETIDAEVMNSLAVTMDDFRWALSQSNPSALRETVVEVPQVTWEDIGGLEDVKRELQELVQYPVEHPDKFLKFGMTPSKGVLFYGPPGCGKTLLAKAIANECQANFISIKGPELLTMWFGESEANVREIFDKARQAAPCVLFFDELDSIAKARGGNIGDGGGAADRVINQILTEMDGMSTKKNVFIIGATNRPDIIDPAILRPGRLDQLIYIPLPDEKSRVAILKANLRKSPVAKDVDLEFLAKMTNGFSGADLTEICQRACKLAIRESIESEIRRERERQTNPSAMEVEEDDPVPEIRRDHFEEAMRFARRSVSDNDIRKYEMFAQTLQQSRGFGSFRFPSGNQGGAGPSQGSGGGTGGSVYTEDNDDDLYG
HKDC1 inhibitor = HKDC1 (human) hexokinase inhibition; recombinant HKDC1, G6PDH/diaphorase resazurin coupled fluorescence; Q2TB90; inhibition, % at 20 µM; AID 493160; 0.16% of 340,000 active;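 active = inhibition above about 35% when tested at 20 µM, limit read from the data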
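Assay system: in-house recombinant HK5 (HKDC1) enzyme. Input: HKDC1 at 5 µg/mL. Medium: Tris pH 8.0 buffer with MgCl2, Tween-20, BSA, BME. Dosing: single 20 µM dose. Schedule: 90 min reaction incubation at room temperature, dark. Signal: resazurin-to-resorufin fluorescence via G6PDH and diaphorase coupling, 525/613 nm. Controls: DMSO-enzyme wells negative, buffer-substituted wells positive.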
HKDC1 act conf2 = confirmation of human HKDC1 activators; 14% of 740 active; shares compounds with HKDC1 inhibitor; inhibition, % at 20 µM; AID 504708; recombinant HKDC1, G6PDH/diaphorase resazurin fluorescence; active compounds read low;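 active = inhibition at or below a set negative limit, negative inhibition meaning the enzyme was activated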
Numbers stand for hits; 0 = inactive; ? = inconclusive; - = no result given.

SMILES | UBC9 SUMO inh | G6PDH CS | Diaphorase inh | p97 ATPase inh | HKDC1 inhibitor | HKDC1 act conf2
O=C(NNC(=O)c1cccnc1)NC1CCCCC1 | 0 | 0 | 0 | 0 | 0 | 0
O=[N+]([O-])c1cc(Cl)c2cccnc2c1O | 0 | 0 | 0 | 0 | 0 | -
O=S(=O)(NC1c2cccc3cccc(c23)C1N1CCN(CCO)CC1)c1ccccc1 (centres undefined) | 0 | 0 | 0 | 0 | 0 | -118
CCN(C[C@H]1N[C@@](C)(C(=O)OC)[C@H]2C(=O)N(C)C(=O)[C@@H]12)S(=O)(=O)c1ccc(OC)cc1 | - | - | - | - | 0 | -
CCc1nnc(N/N=C/c2cc(Br)c(O)cc2O)n1N | 0 | - | - | - | 0 | -
Oc1ccc(CN2CCN(Cc3ccccc3)CC2)c2cccnc12 | - | - | - | 0 | 0 | -
C=CCn1nc([N+](=O)[O-])nc1Sc1cccc2cccnc12 | 0 | 0 | 0 | 0 | 0 | -52
COC(=O)c1ccc(NC(=O)CSc2n[nH]c(-c3ccncc3)n2)cc1 | 0 | 0 | 0 | 0 | 36 | 0
CC(=NNC(=S)SCc1ccccc1)c1ccccn1 | - | - | - | - | 0 | -28
CCOC(=O)c1c(C)[nH]c(C2=NNC(=Nc3ccccc3OC)SC2)c1C | 0 | 0 | 0 | 0 | 0 | -86
Cc1cc(CNCCN(C)C)c(C)n1-c1cc(S(=O)(=O)N2CCOCC2)ccc1N1CCCC1 | - | - | - | - | 0 | -
CCOC(=O)CC(=O)CSc1nc2c(sc(=S)n2-c2ccc(C)c(C)c2)c(=O)[nH]1 | 0 | - | - | - | 0 | -
O=C(N/N=C/c1ccccc1OC(=O)c1ccc2c(c1)OCO2)c1ccccc1 | 0 | 0 | 0 | 0 | 0 | 0
CN(C)S(=O)(=O)c1cccc(NC(=O)CN2C(=O)NC3(CCc4ccccc4C3)C2=O)c1 (centres undefined) | 0 | - | - | - | 0 | -
COc1ccc(-c2csc(NC(=O)CSCc3c(C)noc3C)n2)cc1OC | 0 | - | - | - | 0 | 0
Cc1c(CN2CCC(CO)(CCOc3ccccc3)CC2)[nH]c2c(Cl)cccc12 | 0 | 0 | 0 | 0 | 0 | -
CCn1c(=O)c(CCC(=O)N2CCN(c3ccccn3)CC2)c(C)c2c(C)nn(-c3cccc(C)c3)c21 | 0 | - | - | - | 0 | -
Cc1cc(C)n(CCC(=O)N/N=C/c2ccccc2O)n1 | 0 | 0 | 0 | 0 | 0 | -
COc1cc(-c2ccc(Nc3ccccc3C(=O)O)c(OC)c2)ccc1Nc1ccccc1C(=O)O | ? | - | - | 0 | 42 | 0
O=C(CNC(=O)c1ccc2c(c1)OCCO2)N/N=C/c1ccc(O)cc1O | 0 | 0 | 0 | 0 | 0 | 0
CC(C)c1nc2oc3c(NCc4ccccn4)ncnc3c2c2c1COC(C)(C)C2 | - | - | - | - | 35 | 0
O=C(CSc1n[nH]c(-c2cccnc2)n1)Nc1ccc([N+](=O)[O-])cc1Br | 0 | - | - | - | 46 | 0
O=C(O)c1cc(S(=O)(=O)NC(CO)C(O)c2ccc([N+](=O)[O-])cc2)ccc1Br (centres undefined) | 0 | - | - | - | 0 | -
COc1ccc(Nc2cc(NCCCO)c([N+](=O)[O-])c3nonc23)cc1 | 0 | - | - | - | 0 | -
COc1ccc(NC(=O)CSc2ccc(-c3cccnc3)nn2)cc1 | 0 | - | - | - | 0 | -
SMILES | UBC9 SUMO inh | G6PDH CS | Diaphorase inh | p97 ATPase inh | HKDC1 inhibitor | HKDC1 act conf2
O=C(N/N=C/c1ccc(O)c2ncccc12)c1cccc(Br)c1 | 0 | 0 | 0 | 0 | 0 | 0
CCOc1ccc(N=C2NN=C(c3cc(C)n(CC4CCCO4)c3C)CS2)cc1 (centres undefined) | 0 | 0 | 0 | 0 | 0 | -
Cc1ccc(NC(=O)c2cc3ccccc3cc2O)cc1 | 0 | - | - | - | 0 | -
COc1ccc(-c2nc3c(C(=O)NCCN(C)C)cccc3c3ccccc23)cc1 | - | - | - | - | 39 | 0
CCCC(=O)N1CCN(Cc2ccc3c(c2)OCO3)CC1 | 0 | 0 | 0 | 0 | 0 | 0
CC1=NOC(=O)/C1=C\c1ccc(-c2ccc(Cl)cc2Cl)o1 | 0 | 0 | 0 | 0 | 54 | 0
Cc1ccc(S(=O)(=O)N(CC(=O)Nc2cccc(C)c2C)C(=O)N2CCN(C)CC2)cc1 | - | - | - | - | 0 | -
CC(=NNC(=S)N1CCC1)c1ccccn1 | - | - | - | - | 0 | -
CC(=O)OCCCNc1cc(Sc2ccc(C)cc2)c2nonc2c1[N+](=O)[O-] | 0 | 0 | 0 | 0 | 0 | -
CN1CCN(c2ccc(C(CC(N)=O)NC(=O)Cc3cccc4ccccc34)cc2[N+](=O)[O-])CC1 (centres undefined) | 0 | - | - | - | 0 | -
O=C(N/N=C1/C(=O)c2cccc3cccc1c23)c1ccc(Cl)cc1 | 0 | 0 | 68 | 0 | 43 | 0
O=C(CNC(=O)c1ccncc1)N/N=C/c1ccc(O)cc1O | 0 | - | - | 0 | 0 | 0
CCc1c(N)nc(N)nc1Nc1ccccc1C | - | - | - | - | 0 | -
COc1cccc(/C=N/NC(=O)CNC(=O)c2ccncc2)c1O | 0 | - | - | - | 0 | -
Cc1ccccc1/C=N/N1C(=O)CSC1=S | 0 | - | - | - | 0 | -
COc1ncnc2c1oc1nc(C(C)C)c3c(c12)CC(C)(C)OC3 | 0 | 0 | 88 | 0 | 53 | 0
CC1(C)Cc2c(sc3ncnc(NN)c23)CO1 | 0 | - | - | - | 0 | -
CCCc1nc2oc3c(NCc4ccccn4)ncnc3c2c2c1COC(C)(C)C2 | 0 | 0 | 0 | 0 | 0 | 0
O=S(=O)(NC1c2cccc3cccc(c23)C1N1CCNCC1)c1ccccc1 (centres undefined) | 0 | 0 | 0 | 0 | 0 | -95
NNc1ncnc2sc3c(c12)CCC3 | 0 | 0 | 0 | 0 | 0 | 0
COc1ccccc1NC(=O)COc1coc(CN2CCN(c3ccccc3)CC2)cc1=O | - | - | - | - | 0 | -
CC(=O)c1cnc(N(C)C)s1 | 0 | 0 | 0 | 0 | 0 | -
Cc1cc(C)c(S(=O)(=O)/N=C2/C=C(SCC(=O)O)C(=O)c3ccccc32)cc1C | 0 | 51 | 0 | 0 | 51 | 0
COc1ccc(C(=O)Nc2ccnn2C2CCN(C(=O)c3cccnc3)CC2)cc1 | 0 | - | - | - | 0 | -
CCN1CCN(c2cc3c(nn2)Oc2ccccc2N3C)CC1 | 0 | 0 | 0 | 0 | 0 | 0
SMILES | UBC9 SUMO inh | G6PDH CS | Diaphorase inh | p97 ATPase inh | HKDC1 inhibitor | HKDC1 act conf2
N=C1/C(=C\c2ccc(-c3cccc(Cl)c3)o2)C(=O)N=C2SC=C(c3ccccc3)N12 | 0 | 0 | 0 | 0 | 0 | -
O=S(c1ccccc1O)S(=O)c1ccccc1O (centres undefined) | - | - | - | - | 0 | -
CCOC(=O)C1=C(Cc2ccc(OC)cc2)C(=O)c2ccccc2C1=O | 0 | 57 | 0 | 0 | 71 | 0
COCC(C)n1c(SCc2ccc(C(=O)OC)cc2)nc2ccccc2c1=O (centres undefined) | 0 | - | - | - | 0 | -
COc1ccc([C@@H]2C[C@H](c3ccccc3)Oc3cc(OC)c(OC)c(OC)c32)cc1 | 0 | - | - | - | 37 | 0
O=C(O)/C(=C\c1ccc2ccccc2c1)c1cccc2ccccc12 | - | - | - | - | 0 | -
N#CC(C#N)=c1ccc2c(c1)N1C3=C(CCCC3)CC3CCCCC31N=2 (centres undefined) | 0 | 0 | 76 | 0 | 39 | 0
CCOC(=O)c1ccc(NC(=O)CSc2n[nH]c(-c3ccncc3)n2)cc1 | 0 | 0 | 51 | 0 | 40 | 0
O=C1CS(=O)(=O)c2ccccc2N1 | 0 | - | - | - | 0 | -
Cc1ccc(NC(=O)NC(=O)COc2c(F)c(F)cc(F)c2F)c(C)c1 | - | - | - | - | 0 | -
CCOC(=O)c1c(C)sc2c1N(C(=O)CN(CC)CC)c1cc(Cl)ccc1S2 | 0 | 0 | 0 | 0 | 0 | -
Cc1cc(C)c2c(=O)[nH]cnc2n1 | 0 | 0 | 0 | 0 | 64 | 0
CCOc1ccc(-n2c(=S)sc3c(=O)[nH]c(SCC(=O)NC(C)CC)nc32)cc1 (centres undefined) | 0 | 0 | 0 | 0 | 0 | -
